Eight compounds from ChEMBL document CHEMBL1156983, “Modulation of cell surface expression of nonactivated cholecystokinin receptors using bivalent ligand-induced internalization” (J Med Chem, 2010) can be followed below.

The source made the active and inactive calls. No cut-off for these calls is given here.

What all share (type): cell-based
For assay [1], the target named is Mu-type opioid receptor (Homo sapiens) (UniProt P35372). In words: Induction of receptor internalization in YFP-tagged mu opioid receptor expressed in CHO cells. The method in brief:
(§1)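 CHO cells stably expressing YFP-tagged MOP or YFP-tagged CCK2 receptor on coverslips, washed in PBS with 0.08 mM CaCl2 and 0.1 mM MgCl2. Incubated with 100 nM ligand at 4 °C for 90 min, washed with ice-cold PBS, then warmed in 37 °C PBS for various times. Fixed with 2% paraformaldehyde; YFP localization imaged by epifluorescence.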

Assay [2] has the same target. The experiment in a line: Induction of receptor internalization in YC-tagged mu opioid receptor expressed in CHO cells after 90 mins. The method in brief:
(§2)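 CHO cells stably coexpressing YN-tagged CCK2 and YC-tagged MOP receptors on coverslips, washed with PBS containing 0.08 mM CaCl2 and 0.1 mM MgCl2. Incubated with 100 nM ligand at 4 °C for 90 min, washed with ice-cold PBS, then moved to prewarmed 37 °C PBS for various times. Fixed in 2% paraformaldehyde; reconstituted YFP fluorescence imaged by epifluorescence microscopy.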

The target of assay [3] is T1, Gastrin/cholecystokinin type B receptor (Homo sapiens) (UniProt P32239).
T1 sequence (whole entry): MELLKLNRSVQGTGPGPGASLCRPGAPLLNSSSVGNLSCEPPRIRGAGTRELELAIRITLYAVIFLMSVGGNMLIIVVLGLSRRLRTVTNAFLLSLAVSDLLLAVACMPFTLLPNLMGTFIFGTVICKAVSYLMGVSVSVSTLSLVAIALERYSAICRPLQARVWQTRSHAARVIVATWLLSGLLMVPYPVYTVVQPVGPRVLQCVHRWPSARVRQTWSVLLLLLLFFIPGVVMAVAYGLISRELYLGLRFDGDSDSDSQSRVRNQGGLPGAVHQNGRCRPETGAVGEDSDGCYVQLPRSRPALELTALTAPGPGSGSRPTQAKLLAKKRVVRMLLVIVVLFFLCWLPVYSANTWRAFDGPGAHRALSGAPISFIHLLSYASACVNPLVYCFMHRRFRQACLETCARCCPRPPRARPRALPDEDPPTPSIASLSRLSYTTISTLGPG
In words: Induction of receptor internalization in YN-tagged CCK2 receptor expressed in CHO cells at 4 degC. A digest of the protocol:
as §2

In assay [4] the target is Mu-type opioid receptor (Homo sapiens) (UniProt P35372). In words: Induction of receptor internalization in YC-tagged mu opioid receptor expressed in CHO cells at 4 degC. The note with it: TDE = time-dependent effect. The method in brief: as §2
Assay [5] deals with T1, Gastrin/cholecystokinin type B receptor (Homo sapiens). The experiment in a line: Induction of receptor internalization in YN-tagged CCK2 receptor expressed in CHO cells after 90 mins. A digest of the protocol:
as §2

Assay [6] has the same target. In words: Induction of receptor internalization in YFP-tagged CCK2 receptor expressed in CHO cells. A digest of the protocol: as §1

Sequence of Mu-type opioid receptor (Homo sapiens) (P35372 whole entry): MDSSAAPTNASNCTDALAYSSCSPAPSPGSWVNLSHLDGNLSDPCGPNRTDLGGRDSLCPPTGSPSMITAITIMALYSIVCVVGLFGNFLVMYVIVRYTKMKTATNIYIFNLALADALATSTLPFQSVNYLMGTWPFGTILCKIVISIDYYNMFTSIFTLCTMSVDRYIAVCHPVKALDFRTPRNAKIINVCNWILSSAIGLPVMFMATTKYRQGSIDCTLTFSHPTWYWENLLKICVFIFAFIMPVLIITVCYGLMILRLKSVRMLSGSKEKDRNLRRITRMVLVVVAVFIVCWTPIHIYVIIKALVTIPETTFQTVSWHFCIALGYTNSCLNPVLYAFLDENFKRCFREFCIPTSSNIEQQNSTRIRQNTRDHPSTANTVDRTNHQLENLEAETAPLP

On to `CNC(=O)COCC(=O)NCCCCNC(=O)COCC(=O)N[C@H]1CC[C@@]2(O)C3Cc4ccc(O)c5c4[C@@]2(CCN3C)[C@H]1O5`, for which the result in assay [1] was Active. In addition, the result in assay [2] was inactive.

On to `CN1C(=O)[C@H](NC(=O)Nc2cccc(OCCNC(=O)COCC(=O)NNC(=O)COCC(=O)N[C@H]3CC[C@@]4(O)C5Cc6ccc(O)c7c6[C@@]4(CCN5)[C@H]3O7)c2)N=C(c2ccccc2)c2ccccc21`, for which the result in assay [3], in assay [5] and in assay [2] was Active. Moreover, the Activity entry in assay [4] is “tde”.

With `CN1C(=O)[C@H](NC(=O)Nc2cccc(OCCNC(=O)COCC(=O)NCCCCCCNC(=O)COCC(=O)N[C@H]3CC[C@@]4(O)C5Cc6ccc(O)c7c6[C@@]4(CCN5)[C@H]3O7)c2)N=C(c2ccccc2)c2ccccc21`, the outcome in assay [3], in assay [5] and in assay [2] was Active. The Activity result in assay [4] was “tde”.

`Cc1cccc(NC(=O)N[C@@H]2N=C(c3ccccc3)c3ccccc3N(C)C2=O)c1`: the outcome in assay [6] was inactive.

For `CNC(=O)COCC(=O)NCCCCCCNC(=O)COCC(=O)NCCOc1cccc(NC(=O)N[C@@H]2N=C(c3ccccc3)c3ccccc3N(C)C2=O)c1`, the result in assay [6] was Active. In addition, the outcome in assay [2] was inactive.

In the case of `C[C@@H](NC(=O)[C@@H](N)Cc1ccc(O)cc1)C(=O)NCC(=O)N(C)[C@@H](Cc1ccccc1)C(=O)NCCO`, the Activity entry in assay [1] (TDE = time-dependent effect) is “tde”.

On to `CN1C(=O)[C@H](NC(=O)Nc2cccc(OCCNC(=O)COCC(=O)NCCNC(=O)COCC(=O)N[C@H]3CC[C@@]4(O)C5Cc6ccc(O)c7c6[C@@]4(CCN5)[C@H]3O7)c2)N=C(c2ccccc2)c2ccccc21`, for which the result in assay [3], in assay [5] and in assay [2] was Active. Moreover, the Activity result in assay [4] is “tde”.

For the compound `CN1C(=O)[C@H](NC(=O)Nc2cccc(OCCNC(=O)COCC(=O)N[C@H]3CC[C@@]4(O)C5Cc6ccc(O)c7c6[C@@]4(CCN5)[C@H]3O7)c2)N=C(c2ccccc2)c2ccccc21`, in assay [2], the result was inactive.
